Results as given in ChEMBL document CHEMBL2331121, “Design, synthesis, and pharmacological characterization of N- and O-substituted 5,6,7,8-tetrahydro-4H-isoxazolo[4,5-d]azepin-3-ol analogues: novel 5-HT(2A)/5-HT(2C) receptor agonists with pro-cognitive properties” (J Med Chem, 2013).
Activity calls are given as the source filed them. No cut-off for these calls is given here.

Experiments:
[1] = biological target: T1, 5-hydroxytryptamine receptor 2C (Homo sapiens, UniProt P28335); test: Agonist activity at human 5HT2C receptor expressed in HEK293 cells assessed as induction of intracellular calcium release measured for 90 secs by fluorescence assay; format: functional, cell-based
T1 sequence (P28335 whole entry): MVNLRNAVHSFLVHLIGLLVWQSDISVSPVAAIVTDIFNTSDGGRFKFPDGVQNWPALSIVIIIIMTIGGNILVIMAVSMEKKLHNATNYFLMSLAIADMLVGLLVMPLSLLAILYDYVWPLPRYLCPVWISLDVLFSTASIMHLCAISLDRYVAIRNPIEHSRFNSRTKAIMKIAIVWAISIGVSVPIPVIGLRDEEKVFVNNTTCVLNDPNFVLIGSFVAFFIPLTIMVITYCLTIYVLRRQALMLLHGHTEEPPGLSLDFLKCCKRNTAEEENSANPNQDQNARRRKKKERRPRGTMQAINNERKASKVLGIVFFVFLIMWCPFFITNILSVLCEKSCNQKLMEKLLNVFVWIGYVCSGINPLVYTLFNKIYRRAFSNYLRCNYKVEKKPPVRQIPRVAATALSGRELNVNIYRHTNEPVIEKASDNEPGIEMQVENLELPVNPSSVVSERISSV

[2] = biological target: T2, 5-hydroxytryptamine receptor 2A (Homo sapiens, UniProt P28223); test: Agonist activity at human 5HT2A receptor expressed in HEK293 cells assessed as induction of intracellular calcium release measured for 90 secs by fluorescence assay; format: functional, cell-based
[3] = biological target: T2, 5-hydroxytryptamine receptor 2A; test: biochemical; format: cell-based, tsA201
[4] = biological target: T3, 5-hydroxytryptamine receptor 2C (Homo sapiens) (UniProt P28335); test: Antagonist activity at human 5HT2C receptor expressed in HEK293 cells assessed as inhibition of 5HT-induced intracellular calcium release at 1 mM measured for 90 secs by fluorescence assay; format: functional, cell-based
T3 sequence (whole entry): T1 sequence (P28335 whole entry)
Outline: (§1)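 Fluo-4/Ca²⁺ read-out in stable h5-HT2A or h5-HT2C HEK293 cells (HBSS/HEPES/probenecid buffer, pH 7.4). Antagonist was added after the dye-loading wash, then cells were challenged with an EC₇₅−EC₈₅ concentration of 5-HT. Emission at 525 nm was monitored up to 90 s after agonist addition. Duplicate, repeated in independent experiments.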

[5] = biological target: T2, 5-hydroxytryptamine receptor 2A; test: Agonist activity at human 5HT2A receptor expressed in HEK293 cells assessed as induction of intracellular calcium release at 1 mM measured for 90 secs by fluorescence assay; format: functional, cell-based
Outline: (§2)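 Stable polyclonal h5-HT2A or h5-HT2C HEK293 cells plated on poly-D-lysine wells, loaded next day with Fluo-4/AM for 1 h at 37 °C. Buffer was HBSS with 20 mM HEPES, 1 mM CaCl₂, 1 mM MgCl₂, 2.5 mM probenecid, pH 7.4. Fluorescence read at 485/525 nm before and up to 90 s after agonist addition. Responses normalised to 5-HT on the same plate. Duplicate, 4−10 experiments.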

[6] = biological target: T3, 5-hydroxytryptamine receptor 2C (Homo sapiens); test: Agonist activity at human 5HT2C receptor expressed in HEK293 cells assessed as induction of intracellular calcium release at 1 mM measured for 90 secs by fluorescence assay; format: functional, cell-based; outline: as §2
[7] = biological target: T1, 5-hydroxytryptamine receptor 2C; test: Displacement of [3H]mesulergine from human 5HT2C receptor expressed in tsA201 cell membranes after 1 hr by scintillation counting analysis
[8] = biological target: T2, 5-hydroxytryptamine receptor 2A; test: Antagonist activity at human 5HT2A receptor expressed in HEK293 cells assessed as inhibition of 5HT-induced intracellular calcium release at 1 mM measured for 90 secs by fluorescence assay; format: functional, cell-based; outline: as §1
[9] = biological target: T4, 5-hydroxytryptamine receptor 2C (Rattus norvegicus) (UniProt P08909); test: Displacement of [125I]-N-(p-I-Bn)-THAZ from 5HT2C in rat cerebral cortex membrane up to 50 uM after 1 hr by scintillation counting analysis; format: cell membranes
T4 sequence (whole entry): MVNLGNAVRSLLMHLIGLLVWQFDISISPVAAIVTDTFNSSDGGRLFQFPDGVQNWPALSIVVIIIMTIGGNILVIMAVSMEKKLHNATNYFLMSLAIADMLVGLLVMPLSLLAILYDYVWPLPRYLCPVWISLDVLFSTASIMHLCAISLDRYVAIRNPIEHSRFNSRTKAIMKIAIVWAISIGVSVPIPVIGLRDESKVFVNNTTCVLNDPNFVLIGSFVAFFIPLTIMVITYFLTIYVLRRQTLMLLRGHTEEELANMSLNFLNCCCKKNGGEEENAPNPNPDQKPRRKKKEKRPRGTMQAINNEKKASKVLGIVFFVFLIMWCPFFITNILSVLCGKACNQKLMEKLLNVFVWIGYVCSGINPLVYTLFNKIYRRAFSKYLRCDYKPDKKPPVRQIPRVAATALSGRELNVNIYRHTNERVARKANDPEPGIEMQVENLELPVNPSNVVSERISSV

[10] = biological target: T4, 5-hydroxytryptamine receptor 2C (Rattus norvegicus); test: Displacement of [125I]-N-(p-I-Bn)-THAZ from 5HT2C receptor in rat midbrain membrane after 1 hr by scintillation counting analysis; format: cell membranes
[11] = biological target: T4, 5-hydroxytryptamine receptor 2C (Rattus norvegicus); test: Displacement of [125I]-N-(p-I-Bn)-THAZ from 5HT2C receptor in rat hippocampal membrane after 1 hr by scintillation counting analysis; format: cell membranes; conditions: Hippocampus
[12] = biological target: T4, 5-hydroxytryptamine receptor 2C (Rattus norvegicus); test: Displacement of [125I]-N-(p-I-Bn)-THAZ from 5HT2C receptor in rat cerebellum membrane after 1 hr by scintillation counting analysis; format: cell membranes
[13] = biological target: T2, 5-hydroxytryptamine receptor 2A; test: Agonist activity at human 5HT2A receptor expressed in HEK293 cells assessed as accumulation of IP1 incubated for 1 hr at 37 degC followed by 15 mins at RT by TR-FRET assay; format: functional, cell-based
[14] = biological target: T2, 5-hydroxytryptamine receptor 2A; test: Agonist activity at human 5HT2A receptor expressed in HEK293 cells assessed as induction of intracellular calcium release by fluorescence assay relative to 5HT; format: functional, cell-based
Outline: (§3)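 Stable polyclonal 5-HT2A or 5-HT2C HEK293 cells seeded on poly-D-lysine plates (6 × 10⁴ cells/well). Next day loaded with Fluo-4/AM for 1 h at 37 °C in HBSS/20 mM HEPES/1 mM CaCl₂/1 mM MgCl₂/2.5 mM probenecid, pH 7.4. Fluorescence (485 ex/525 em) recorded before and up to 90 s after agonist. Response relative to 5-HT on the same plate. Duplicate, at least three times.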

[15] = biological target: T3, 5-hydroxytryptamine receptor 2C (Homo sapiens); test: Agonist activity at human 5HT2C receptor expressed in HEK293 cells assessed as accumulation of IP1 incubated for 1 hr at 37 degC followed by 15 mins at RT by TR-FRET assay relative to 5HT; format: functional, cell-based
Outline: (§4)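 Polyclonal HEK293 lines stably expressing human 5-HT2A (variant 1) or 5-HT2C (INI isoform), detached and suspended at 1 × 10⁷ cells/mL in HBSS with 20 mM HEPES, 1 mM CaCl₂, 1 mM MgCl₂, pH 7.4. Ligands in buffer with 40 mM LiCl. Incubated 1 h at 37 °C, then 15 min RT. IP1 read by HTRF 665/615 ratio. Triplicate, at least four times.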

[16] = biological target: T2, 5-hydroxytryptamine receptor 2A; test: Agonist activity at human 5HT2A receptor expressed in HEK293 cells assessed as accumulation of IP1 incubated for 1 hr at 37 degC followed by 15 mins at RT by TR-FRET assay relative to 5HT; format: functional, cell-based; outline: as §4
[17] = biological target: T1, 5-hydroxytryptamine receptor 2C; test: Agonist activity at human 5HT2C receptor expressed in HEK293 cells assessed as accumulation of IP1 incubated for 1 hr at 37 degC followed by 15 mins at RT by TR-FRET assay; format: functional, cell-based
[18] = biological target: T3, 5-hydroxytryptamine receptor 2C (Homo sapiens); test: Agonist activity at human 5HT2C receptor expressed in HEK293 cells assessed as induction of intracellular calcium release by fluorescence assay relative to 5HT; format: functional, cell-based; outline: as §3
[19] = biological target: T4, 5-hydroxytryptamine receptor 2C (Rattus norvegicus); test: Displacement of [125I]-N-(p-I-Bn)-THAZ from 5HT2C in rat cerebral cortex membrane at 300 uM after 1 hr by scintillation counting analysis; format: cell membranes

T2 sequence (P28223 whole entry): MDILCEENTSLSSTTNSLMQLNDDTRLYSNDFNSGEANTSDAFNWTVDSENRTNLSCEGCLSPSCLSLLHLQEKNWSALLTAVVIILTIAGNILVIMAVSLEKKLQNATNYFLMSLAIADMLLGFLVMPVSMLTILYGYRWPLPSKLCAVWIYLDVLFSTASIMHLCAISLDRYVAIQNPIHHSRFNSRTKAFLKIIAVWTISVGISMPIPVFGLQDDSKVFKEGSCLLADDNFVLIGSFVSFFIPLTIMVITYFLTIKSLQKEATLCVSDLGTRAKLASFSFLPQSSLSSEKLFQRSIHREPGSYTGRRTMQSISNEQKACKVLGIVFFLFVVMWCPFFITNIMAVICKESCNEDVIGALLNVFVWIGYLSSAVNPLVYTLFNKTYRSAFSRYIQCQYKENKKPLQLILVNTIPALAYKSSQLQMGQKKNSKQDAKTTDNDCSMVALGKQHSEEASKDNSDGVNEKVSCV

Compound | EC50 ([1]; hek293, read-out: EC50) [µM] | EC50 ([1]; read-out: pEC50 (converted)) [µM] | EC50 ([2]; hek293, read-out: EC50) [µM] | EC50 ([2]; read-out: pEC50 (converted)) [µM] | Ki ([3]; read-out: Ki) [µM] | Activity [4] | Activity [5] | Activity [6] | Ki [7] [µM] | Activity [8] | other results
CCn1oc2c(c1=O)CCN(C)CC2 | > 1000 | > 1000 | > 1000 | > 1000 | > 300 | inactive | inactive | inactive | > 300 | inactive | Ki ([3]; read-out: pKi (converted)): > 316 µM
Oc1noc2c1CCNCC2 | > 1000 | > 1000 | > 1000 | > 1000 | > 300 | inactive | inactive | inactive | > 300 | inactive | Ki ([3]; read-out: pKi (converted)): > 316 µM
NCCc1c[nH]c2ccc(O)cc12 | – | – | – | – | – | – | – | – | – | – | Activity [9]: inactive; Activity [10]: inactive; Activity [11]: inactive; Activity [12]: inactive
Clc1cccc(COc2cncc(N3CCNCC3)n2)c1 | – | – | – | – | 0.081 | – | – | – | 0.0093 | – | EC50 [13]: 0.14 µM; EC50 ([1]; read-out: EC50): 0.0019 µM; Emax [14]: 88%; EC50 ([2]; read-out: EC50): 0.076 µM; Emax [15]: 109%; Emax [16]: 90%; EC50 [17]: 0.0081 µM; Emax [18]: 103%
CN1CCc2on(C)c(=O)c2CC1 | > 1000 | > 1000 | > 1000 | > 1000 | > 300 | inactive | inactive | inactive | > 300 | inactive | Ki ([3]; read-out: pKi (converted)): > 316 µM
C[C@H](N)Cn1ccc2cc(F)c(Cl)cc21 | – | – | – | – | – | – | – | – | – | – | EC50 ([1]; read-out: EC50): 0.0047 µM; Emax [14]: 117%; EC50 ([2]; read-out: EC50): 0.027 µM; Emax [18]: 111%
NCCc1ccc(O)c(O)c1 | – | – | – | – | – | – | – | – | – | – | Activity [19]: inactive
CCn1oc2c(c1=O)CCNC2 | > 1000 | > 1000 | > 1000 | > 1000 | – | inactive | inactive | inactive | – | inactive | –
CCOc1noc2c1CCNCC2 | – | – | – | – | 100 | – | – | – | 100 | – | EC50 ([1]; read-out: EC50): 3 µM; Emax [14]: 42%; EC50 ([2]; read-out: EC50): 7.9 µM; Emax [18]: 67%
O=c1c2c(on1Cc1cccc(I)c1)CCNCC2 | – | – | – | – | – | – | – | – | 4.8 | – | –
Cn1oc2c(c1=O)CNCC2 | > 1000 | > 1000 | > 1000 | > 1000 | – | inactive | inactive | inactive | – | inactive | –
N[C@@H](CCC(=O)O)C(=O)O | – | – | – | – | – | – | – | – | – | – | Activity [19]: inactive
O=c1c2c(on1Cc1ccccc1I)CCNCC2 | – | – | – | – | – | – | – | – | 7.2 | – | –
Cc1cc2c(cc1Cl)N(C(=O)Nc1ccc(Oc3cccnc3C)nc1)CC2 | – | – | – | – | – | – | – | – | – | – | Activity [9]: inactive
